Measured values taken from the EternaBench riboswitch data.

Tested on: MS2 coat protein
Test: apparent Kd, MS2 coat protein; higher = weaker binding; RNA-MaP array; FMN 200 µM where present
In short: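 The apparent Kd is reported as the median of filtered per-cluster binding-curve fits. To get these curves, designs transcribed by stalled E. coli RNA polymerase on Illumina sequencing-chip clusters were titrated with SNAP-549-labelled MS2 coat protein from 0.7 or 1.5 nM, doubling to 3 µM. Titrations were run without and then with constant ligand in 100 mM Tris-HCl pH 7.5, 80 mM KCl, 4 mM MgCl2, BSA, DTT, yeast tRNA and Tween-20, and green signal was normalised to red-channel RNA signal and control-cluster median Fmax.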

[1] = designed as: OFF switch for flavin mononucleotide, no ligand
[2] = ligand present: flavin mononucleotide, designed as: OFF switch for flavin mononucleotide
[3] = designed as: ON switch for flavin mononucleotide, no ligand
[4] = ligand present: flavin mononucleotide, designed as: ON switch for flavin mononucleotide

Row | Sequence | apparent Kd [1] [nM] | apparent Kd [2] [nM] | apparent Kd [3] [nM] | apparent Kd [4] [nM]
1 | UGGUUUGGGCUAGAUGCACAGACAUGAGGAUCACCCAUGUCUGAGGAUAUGCGUCAACAUAGGCAGCAGAAGGCAGACACUCGC | 15 | 22.2 |  | 
2 | UUACAGUGCGGGUAGGAUAUGUAGGGUGGUACAUGAGGAUCACCCAUGUAUCCACCCUUCGACCGGCAGAAGGGCCUGUCACUAC |  |  | 17.1 | 20.5
3 | ACUUCACAUGAGGAUCACCCAUGUCAGGCCGGACUAGGAUAUUAUCAUGCAGCGUGACAGUGAGAAGGAGUUGGAU |  |  | 162 | 188
4 | GGAUCGAAUGUGAGGAUAUACCACUGGAUACAGUGGUAGAAGGCACAUGAGGAUCACCCAUGUCUCUACGAUCC | 19.6 | 111 |  | 
5 | UUUUUUGUUGUGAGGAUAUCGUUGUGGAUGUGGAUCGAGAAGGCACAUGAGGAUCACCCAUGUUUGUUGUGGUU | 102 | 158 |  | 
6 | AGUGUCAUCGAGAAGGCCUUAAGAACAUGAGGAUCACCCAUGUAACAUGGGAGGAUAUCGAUGAUACAGCUACGUUUCGUAGCA |  |  | 12.4 | 5.21
7 | GGGCAAAAGUAGAAGGGAUAUACGAAAAGUAUAUCAGGAUAUACAUGAGGAUCACCCAUGUUCUAAAAGUGAUAGUCCUCCCUA | 33.3 | 262 |  | 
8 | GUCGUACAUGAGGAUCACCCAUGUGAGGAUAUGAGUGACUCAGUGAAAACUGAGUCACUCAGAAGGCGCAUGAU | 84.5 | 384 |  | 
9 | AGAUAACACCAGAAGGACAUGAGGAUCACCCAUGUAGGAUAUGGGCAUCACUCGAGAAAGAAACGACCAAAAGGACACGUGGUC |  |  | 177 | 13.4
10 | UUAAUUAUACAAGGAUAUCUAUUGUAGUUUCGACUAACAUGAGGAUCACCCAUGUAAAUAUGUUAAGAGAAGGUGUAUUUUAAA |  |  | 45.5 | 30.3
11 | GUAGCAUACAGAGGAUAUCUUUACCGGAAACGGACAUGAGGAUCACCCAUGUGGCGAAAGCCUAGGGAGAAGGCUGAAUGCUAC |  |  | 11.6 | 12.3
12 | GUCAGCUCGUGAGGAUAUACAACACUGCUUCGGCAGUGUAUUAAGAUCACAUGAGGAUCACCCAUGUAGAAGGCAGGAGCUGAU | 15.7 | 250 |  | 
13 | GUACGUGGACAGAAGGCGACAUGAGGAUCACCCAUGUUGGCUCGCGUAUGAGCAAUCCGCAUGAUUGAGGAUAUGUCUGCGGGC | 9.05 | 49.7 |  | 
14 | UCCUUCUGUUGAGGAUAUGUAAGACAGCGGCUGCUAUUGCGGCCCGCUGAUACAGAAGGCAACAUGAGGAUCACCCAUGUUCAA | 22.9 | 163 |  | 
15 | GUCUCGUCAGGAUAUGACGCUACAUUUUGUUUUUAGAAGAGUCAGAAGGGACAUGAGGAUCACCCAUGUGAUUC | 329 | 402 |  | 
16 | ACUUGCUUGCAGAAGGGUGACAUGAGGAUCACCCAUGUAGCGGGCCGGCGUAAAGUCAGCGCGCCACAGGAUAUGCAGGCCUCG |  |  | 25.2 | 58.5
17 | UGUAUGGACAGAGGAUAUACAGAUAGGAUCUACUAUCAAACAGUCCUAACAUGAGGAUCACCCAUGUAGAAGGCUGUCCAUACU | 20.6 | 82.1 |  | 
18 | GCAGCAUAGUUUACUAGCUGUUACAUGAGGAUCACCCAUGUUCAGGAUAUGGUCUGGAUUACAGGCCAGAAGGGAACAAGCUGC | 14.8 | 12 |  | 
19 | CCAACUGGAGGAUAUGCAGCGGCGGUCUCUUGGUUUGCAUUACAUGAGGAUCACCCAUGUAGAAGGCCGGUUGU | 117 | 201 |  | 
20 | UUGGACGUCGUAGGAUAUGUAGGCUAUUCCUACAUGAGGAUCACCCAUGUUGACAUGGAAGAAGGACAGAAGGACGAUGUCCAU |  |  | 30.4 | 3.85
21 | GGAUGUCAAAGACAUCCAAUUCGAACAUGAGGAUCACCCAUGUAGGAUAUGCUACUCAAAGAGUAGCAGAAGGACAUGUGCCUU | 30.6 | 213 |  | 
22 | UAAUAUUUAUAAUAUUAUUACAUUAGAAGGCAAGACAUGUGGAUACAUGAGGAUCACCCAUGUAUUGAGGAUAUAGACAUAUAU | 14.6 | 21.7 |  | 
23 | AGCUGACGAGGAUAUACAUGAGGAUCACCCAUGUUGGUUCAGCGACUUCGGUCGCAAUGUAGAAGGCGUCAGCU | 450 | 327 |  | 
24 | GUCAGCUCGUGAGGAUAUACAACGCUGCUUCGGCAGUGUAUUAAGAUCACAUGAGGAUCACCCAUGUAGAAGGCACGAGCUGAU | 15.1 | 284 |  | 
25 | CAAGACAUUCGAAACUGCCGGCCGCAGGAUAUGGGUCGUUUAUACAUGAGGAUCACCCAUGUCGCCUAGAAGGGCGGCUGGGUC |  |  | 174 | 17.6
26 | GGGAAGUUAGGAUAUGCUGCUCGUCACUUGCGUGAUGAGUAGCAGAAGGGACAUGAGGAUCACCCAUGUAAAAA | 51.1 | 26.8 |  | 
27 | AGCUGUGGCCGAGGAUAUCUAACAAUCCCAACCGAAAUAUAAUCGGACAUGAGGAUCACCCAUGUAGAGAAGGCGGUCUCAGCA | 208 | 329 |  | 
28 | UUCCUCUUAACAUGAGGAUCACCCAUGUAUUAUUUGGUAAUUGAGGAUAUAUUUUUAAUGUUUAUAUAGAAGGCAAAUACAGUU | 45.7 | 49.3 |  | 

Row | Sequence | apparent Kd [1] [nM] | apparent Kd [2] [nM] | apparent Kd [3] [nM] | apparent Kd [4] [nM]
29 | CAUCUUGUGUGAGGAUAUAAUGAUAAGAGGACAUUAGAAGGCACAUGAGGAUCACCCAUGUGGCCAGGUCGGCGGCUCCAUAUA | 11.4 | 17.3 |  | 
30 | CUGGUGUGAGGAUAUCAGGGCACGCCCAAGGGCGUACCAAAUGAGAAGGCACAUGAGGAUCACCCAUGUGGGAC | 36.5 | 160 |  | 
31 | GUGGUGCAUAUACGUGGAUGUACAUGAGGAUCACCCAUGUAAGAGGAUAUGCGGAUACUAGCUCAGUAGAAGGCUUACAAAUGA | 9.74 | 9.15 |  | 
32 | AACUCGUCAGGAUAUGCGCACAGAUAAUACGCUUCGCAAUUGCAGAAGGGACAUGAGGAUCACCCAUGUAAAUA | 30.6 | 27 |  | 
33 | ACAUGCAUAGCGAUAUGAUCGAGAGAUCAUGUCGCAAAAUUUAGAAGGACAUGAGGAUCACCCAUGUAGGAUAUGGGAGCAUGA |  |  | 43.8 | 12.9
34 | CCGGCCGCCGUGAGGAUAUGCCCGCGCGCCCGCGGGCAGAAGGCACAUGAGGAUCACCCAUGUCCCGCGGCACC | 13.8 | 15.7 |  | 
35 | ACGACGAAAGUCGAACGAUGUAGCAGAAGGACAUGAGGAUCACCCAUGUUAUCUGUAAUAGACAUGUAGGAUAUGCUACAUCGA | 7.89 | 41.5 |  | 
36 | ACGACGAAAGUCGAACGAUGUAGCAGAAGGACAUGAGGAUCACCCAUGUCAGCUGUGACCAAAAUGUAGGAUAUGCUACAUCGA | 71.1 | 90.8 |  | 
37 | UAACCUCGCGUCAGGAUAUGCGAGGACUGUGACGUGCAGAAGGGACAUGAGGAUCACCCAUGUGAAAGAAUUAA | 25.2 | 25.4 |  | 
38 | CAAGCGGGAGGAUAUACAGGGUUGUCCGAAAAUCGCCAGCCACAUGAGGAUCACCCAUGUAGAAGGCCUAUAGA | 53 | 23.9 |  | 
39 | CUUUUGUGAGGAUAUUCGUCAUAAGGUUGUAAACCUGUGACGAAGAAGGCACAUGAGGAUCACCCAUGUGUCCU | 15.7 | 26.4 |  | 
40 | UGAUCUAGCGGAGGAUAUACAUGAGGAUCACCCAUGUAGAUAUCAUGACCGUAGUCGUGUAUCGUGUAGAAGGCCGCUAGAUCU | 12.7 | 24 |  | 
41 | GUUAUACAUGAGGAUCACCCAUGUCAAUGUAGUCGAGGAUAUGGGUAGCUAUGAGGCGUACUAGAAGGCGAGGAGU |  |  | 77.8 | 160
42 | GAAUAGUUGAGAGGAUAUGUAUUAUUGUAGGAUACAGAAGGUUUUAACAUGAGGAUCACCCAUGUAGGACUAUAUAUGUGAAUA |  |  | 15.2 | 13.2
43 | GCUAGACGUCGAGGAUAUGGGUGUGCGAGUCUUGGCACUGGACAUGAGGAUCACCCAUGUCGCUUCCAGAAGGCGACGUCCCUA |  |  | 38.6 | 6.39
44 | AUAAAUAAGGCGCACAUGAGGAUCACCCAUGUACGGACUAGCAAGGAUAUCAGCGUCGGGUGCAAUGAGAAGGUGUGUGUCAAG |  |  | 45.1 | 74.4
45 | CCAUGCGGAUGAGGAUAUUCAUCCAUGAGGAUAGAAGAAGGCAUACAUGAGGAUCACCCAUGUAUACACAUGAGGAUCCCUUAC | 128 | 178 |  | 
46 | UAUAAACAUGAGGAUCACCCAUGUAAUAAUAUGGGAGGAUAUCAGAUUUAAUUUAAUUUAUGAGAAGGCCUAAUAU |  |  | 627 | 43.1
47 | ACCAUAAACAUAGGAUAUAGAAUAAGAACUACUUACAUGAGGAUCACCCAUGUUAUAUUUGGGUACUAGAAGGAUGAGUGUUAA |  |  | 387 | 259
48 | CGUCGAUACCAGAAGGACAUGAGGAUCACCCAUGUAGGAUAUGGGUGACCGGGAUGGUGGACACGGUGCCCGGGCACAUGCGAC |  |  | 81.8 | 14.9
49 | UCGGCGCGAGGAUAUACGUUUGCGCUUUUUCGUUUUUGCGUACAUGAGGAUCACCCAUGUAGAAGGCGCGCCGC | 15.6 | 23 |  | 
50 | GCCCGGGCAGGAUAUGCAGGCCCGGGAAACCGGGCCAUGGGACAUGAGGAUCACCCAUGUAGAAGGGCCCGGGC | 17.1 | 17.3 |  | 
51 | UUGUUGUAUGUAGGAUAUGCAUAUUAUUAUUAUGCAGAAGGACAUGAGGAUCACCCAUGUAUGUUAUUAUUAUAUGUUAUGUGU | 39.9 | 63.1 |  | 
52 | AUGAGUGUAAUGAUAGAGCCACUGCAGGAUAUCACAUGAGGAUCACCCAUGUGUCAGCCUCGGAGUGAGAAGGGCGGUUUCUUA | 5.65 | 9.7 |  | 
53 | AGAAACUACGAGAAGGACAUGUGAACCUUCAACUACAUGAGGAUCACCCAUGUAGGAUAUCGUAGUUUCAGGAUCGUGAGAUCA | 5.93 | 6.44 |  | 
54 | GGGUACAUCGGAGGAUAUCAUGUGAAUACAUGAGGAUCACCCAUGUCGAUGGAGACAUCGGAGAUUGAGAAGGCCGAUGUACCG |  |  | 446 | 15.1
55 | CUCAUGUGAGGAUAUGUGAUCAACCUUCUAUAUAGAUGAUGACAGAAGGCACAUGAGGAUCACCCAUGUAGAUC | 65.5 | 20.1 |  | 
